Experimental data taken from ChEMBL document CHEMBL4680310, “Identification of N-acyl-N-indanyl-α-phenylglycinamides as selective TRPM8 antagonists designed to mitigate the risk of adverse effects” (Bioorg Med Chem, 2021).
pEC50, pIC50: −log10 of the molar value. Each block holds one compound with its values, some of them ahead of it. The source made the active and inactive calls. No cut-off for these calls is given here.

Key:
[1] = target: T1, Nuclear receptor subfamily 1 group I member 2 (Homo sapiens, UniProt O75469); test: Activation of human PXR ligand binding domain incubated for 1 hr by TR-FRET assay; type: ADME
T1 sequence (O75469 whole entry): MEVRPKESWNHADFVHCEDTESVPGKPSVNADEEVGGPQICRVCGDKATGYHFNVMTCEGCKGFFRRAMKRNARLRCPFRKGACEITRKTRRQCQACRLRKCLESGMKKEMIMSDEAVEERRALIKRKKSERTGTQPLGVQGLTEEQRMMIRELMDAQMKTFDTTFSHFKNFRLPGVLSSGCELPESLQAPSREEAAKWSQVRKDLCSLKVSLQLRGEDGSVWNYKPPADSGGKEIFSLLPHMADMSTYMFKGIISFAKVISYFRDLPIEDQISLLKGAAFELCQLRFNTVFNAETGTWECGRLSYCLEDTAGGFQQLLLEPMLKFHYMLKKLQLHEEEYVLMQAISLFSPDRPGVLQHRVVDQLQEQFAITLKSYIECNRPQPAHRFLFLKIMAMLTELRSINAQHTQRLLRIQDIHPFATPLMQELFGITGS

CYP3A4 = CYP3A4 (Homo sapiens, UniProt P08684); test: Inhibition of CYP3A4 in human liver microsomes assessed as reduction in 1'-hydroxymidazolam formation using midazolam as substrate at 10 uM preincubated with enzyme and NADPH followed by substrate addition and measured after 10 mins by HPLC/MS-MS analysis relative to control; type: ADME; settings: probe midazolam (1'-hydroxymidazolam formation)
Outline: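 Compound at 100 µM was pre-incubated at 37 °C with human liver microsomes (0.5 mg/mL) in 0.1 M phosphate pH 7.4 with 5 mM MgCl₂ and 1 mM NADPH. The mix was then diluted 10-fold into 25 µM midazolam in the same buffer and incubated 10 min at 37 °C. Ice-cold acetonitrile stopped the reaction. 1′-Hydroxymidazolam was quantified by HPLC-MS/MS, with ketoconazole (1 µM) as reference inhibitor.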

[2] = Toxicity in mouse assessed as convulsions at 300 mg/kg, po; type: organism-based; settings: in vivo
[3] = target: Transient receptor potential cation channel subfamily M member 8 (Homo sapiens, UniProt Q7Z2W7); test: Antagonist activity at human TRPM8 transfected in HEK293T cells assessed as reduction in menthol-induced calcium influx measured after 60 mins by Fluo-4 AM dye based fluorescence analysis; type: cell-based
[4] = In vivo antagonist activity at TRPM8 in Sprague-Dawley rat assessed as inhibition of icilin-induced wet dog shakes at 10 mg/kg, po administered 1 hr prior to icilin administration and measured after 5 mins for 5 mins; type: functional; settings: 1.167 h, time 70 min
Outline: (§1)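 Female rats received vehicle or compound orally. After 1 or 4 h, icilin (1 mg/mL in PEG 400) was given intraperitoneally. Wet-dog shakes were counted for 5 min, starting 5 min after icilin. Results are percent inhibition versus vehicle-treated counts, mean ± SEM (n = 5).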

[5] = In vivo antagonist activity at TRPM8 in Sprague-Dawley rat assessed as inhibition of icilin-induced wet dog shakes at 10 mg/kg, po administered 4 hrs prior to icilin administration and measured after 5 mins for 5 mins; type: functional; settings: 4.167 h, time 250 min; outline: as §1
[6] = Ratio of drug level in rat brain to plasma measured after 4 hrs; type: ADME, cell-free; settings: read-out: BPR
Rattus norvegicus [7] = test: Inhibition of overactive bladder activity in Sprague-Dawley rat assessed as inhibition of cold-induced voiding behaviour by measuring reduction in voiding frequency at 10 mg/kg, po administered 1 hr prior to cold exposure and measured at 2 mins interval for 4 hrs; type: functional, organism-based; settings: time 5.0 hrs
Rattus norvegicus [8] = test: Inhibition of overactive bladder activity in Sprague-Dawley rat assessed as inhibition of cold-induced voiding behaviour by measuring total voided volume at 10 mg/kg, po administered 1 hr prior to cold exposure and measured at 2 mins interval for 4 hrs (reference value: 5.57 +/-0.27 ml); type: functional; settings: time 5 hrs
Rattus norvegicus [9] = test: Inhibition of overactive bladder activity in Sprague-Dawley rat assessed as inhibition of cold-induced voiding behaviour by measuring mean voided volume at 10 mg/kg, po administered 1 hr prior to cold exposure and measured at 2 mins interval for 4 hrs (reference value: 0.57 +/- 0.05 ml); type: functional; settings: time 5 hrs
[10] = Drug uptake in rat brain measured after 4 hrs; type: ADME, tissue-based; settings: read-out: Drug uptake
[11] = Plasma concentration in rat measured after 4 hrs; type: ADME, cell-free
[12] = Total clearance in Sprague-Dawley rat at 1 mg/kg, iv measured upto 6 hrs by LC-MS/MS analysis; type: ADME, organism-based; settings: in vivo
Outline: (§2)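 Rats were given a single oral or intravenous dose. Blood was taken from the jugular vein at 2, 15 and 30 min and at 1, 2, 4 and 6 h. Plasma levels were measured by LC-MS/MS. Each parameter was calculated from the mean plasma concentration of three animals.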

[13] = Tmax in Sprague-Dawley rat at 3 mg/kg, po by LC-MS/MS analysis; type: ADME, organism-based; settings: in vivo, time <=6 hrs; outline: as §2
[14] = target: Transient receptor potential cation channel subfamily A member 1 (Homo sapiens, UniProt O75762); test: Inhibition of human TRPA1 transfected in HEK293T cells assessed as reduction in AITC-induced calcium influx measured after 60 mins by Fluo-4 AM dye based fluorescence analysis; type: cell-based
Outline: (§3)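 HEK293T cells were seeded at 5 × 10⁴ cells/well in DMEM with 10% FBS and transfected 4 h later. The vectors were pcDNA3.1 for TRPM8, TRPA1 and TRPV4, and pCI-neo for TRPV1. After 2 days, cells were dye-loaded for 60 min at 37 °C: Fluo-4 AM for TRPM8, TRPA1 and TRPV1, Fura-2 AM for TRPV4. Calcium was read on an FDSS reader. IC50 came from nonlinear regression, mean ± SEM (n = 3).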

[15] = target: Transient receptor potential cation channel subfamily V member 1 (Homo sapiens, UniProt Q8NER1); test: Inhibition of human TRPV1 transfected in HEK293T cells assessed as reduction in capsaicin-induced calcium influx measured after 60 mins by Fluo-4 AM dye based fluorescence analysis; type: cell-based; outline: as §3
[16] = target: Transient receptor potential cation channel subfamily M member 8 (Rattus norvegicus, UniProt Q8R455); test: Antagonist activity at rat TRPM8 transfected in HEK293T cells assessed as reduction in menthol-induced calcium influx measured after 60 mins by Fluo-4 AM dye based fluorescence analysis; type: cell-based; outline: as §3
[17] = Volume of distribution at steady state in Sprague-Dawley rat at 1 mg/kg, iv measured upto 6 hrs by LC-MS/MS analysis; type: ADME, organism-based; settings: in vivo, read-out: Vdss; outline: as §2
[18] = Cmax in Sprague-Dawley rat at 3 mg/kg, po measured upto 6 hrs by LC-MS/MS analysis; type: ADME, organism-based; set-up: route oral, dose 3 mg/kg, time <=6; settings: in vivo; outline: as §2
[19] = Half life in Sprague Dawley rat at 1 mg/kg, iv by LC-MS/MS analysis; type: ADME, organism-based; settings: in vivo; outline: as §2
[20] = AUC (0 to infinity) in Sprague-Dawley rat at 3 mg/kg, po by LC-MS/MS analysis; type: ADME, organism-based; set-up: time infinity, route oral, dose 3 mg/kg; settings: in vivo; outline: as §2
[21] = AUC (0 to infinity) in Sprague-Dawley rat at 1 mg/kg, iv by LC-MS/MS analysis; type: ADME, organism-based; set-up: time infinity, route intravenous, dose 1 mg/kg; settings: in vivo; outline: as §2
[22] = target: Transient receptor potential cation channel subfamily V member 4 (Homo sapiens, UniProt Q9HBA0); test: Inhibition of human TRPV4 transfected in HEK293T cells assessed as reduction in RN1747-induced calcium influx measured after 60 mins by Fura-2 AM dye based fluorescence analysis; type: cell-based; outline: as §3
[23] = Oral bioavailability in Sprague-Dawley rat at 3 mg/kg measured upto 6 hrs by LC-MS/MS analysis; type: ADME, organism-based; settings: in vivo; outline: as §2

Chain of CYP3A4 (P08684 whole entry): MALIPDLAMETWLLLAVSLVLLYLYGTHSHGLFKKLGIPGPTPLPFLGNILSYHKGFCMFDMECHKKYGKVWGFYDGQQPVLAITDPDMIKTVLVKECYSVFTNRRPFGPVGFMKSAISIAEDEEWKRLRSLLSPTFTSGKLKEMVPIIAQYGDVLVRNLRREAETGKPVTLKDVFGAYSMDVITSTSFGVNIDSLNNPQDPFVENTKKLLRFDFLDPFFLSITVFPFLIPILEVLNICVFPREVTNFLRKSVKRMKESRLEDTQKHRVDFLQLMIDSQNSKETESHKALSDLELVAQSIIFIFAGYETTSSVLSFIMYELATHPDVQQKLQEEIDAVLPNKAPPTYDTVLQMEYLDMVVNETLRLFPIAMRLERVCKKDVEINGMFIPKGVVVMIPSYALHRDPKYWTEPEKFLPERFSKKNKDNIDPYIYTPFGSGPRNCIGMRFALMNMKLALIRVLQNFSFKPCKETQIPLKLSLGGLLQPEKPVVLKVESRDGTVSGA
Chain of Transient receptor potential cation channel subfamily A member 1 (O75762 whole entry): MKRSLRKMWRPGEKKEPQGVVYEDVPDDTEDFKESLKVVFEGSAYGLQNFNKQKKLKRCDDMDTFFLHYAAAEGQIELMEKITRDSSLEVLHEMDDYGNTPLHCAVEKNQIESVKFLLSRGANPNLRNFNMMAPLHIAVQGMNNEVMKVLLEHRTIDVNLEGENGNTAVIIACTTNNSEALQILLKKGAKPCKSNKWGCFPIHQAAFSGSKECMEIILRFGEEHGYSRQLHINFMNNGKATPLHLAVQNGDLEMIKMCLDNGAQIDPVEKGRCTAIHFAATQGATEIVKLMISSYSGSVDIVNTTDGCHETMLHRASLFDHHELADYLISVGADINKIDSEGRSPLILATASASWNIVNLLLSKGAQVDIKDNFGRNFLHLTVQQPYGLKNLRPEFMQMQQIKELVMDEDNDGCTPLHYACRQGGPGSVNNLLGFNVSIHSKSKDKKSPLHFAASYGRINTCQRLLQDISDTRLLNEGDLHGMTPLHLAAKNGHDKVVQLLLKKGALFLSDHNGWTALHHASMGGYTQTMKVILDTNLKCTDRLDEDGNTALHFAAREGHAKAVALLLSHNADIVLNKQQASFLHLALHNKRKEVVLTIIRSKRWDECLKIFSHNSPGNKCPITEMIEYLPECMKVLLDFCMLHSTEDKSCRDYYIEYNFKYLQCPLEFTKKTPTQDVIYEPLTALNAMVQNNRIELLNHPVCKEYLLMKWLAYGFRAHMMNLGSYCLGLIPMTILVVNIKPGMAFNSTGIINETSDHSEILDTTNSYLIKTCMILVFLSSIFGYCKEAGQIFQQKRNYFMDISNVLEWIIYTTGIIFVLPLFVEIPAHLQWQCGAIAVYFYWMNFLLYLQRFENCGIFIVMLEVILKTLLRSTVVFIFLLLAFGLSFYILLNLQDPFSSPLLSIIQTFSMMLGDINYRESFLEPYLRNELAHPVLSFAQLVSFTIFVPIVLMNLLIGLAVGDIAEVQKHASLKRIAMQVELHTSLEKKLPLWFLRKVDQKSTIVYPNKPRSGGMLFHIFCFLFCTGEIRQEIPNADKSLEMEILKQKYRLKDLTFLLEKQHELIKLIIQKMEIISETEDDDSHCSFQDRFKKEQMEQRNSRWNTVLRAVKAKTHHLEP
Chain of Transient receptor potential cation channel subfamily V member 1 (Q8NER1 whole entry): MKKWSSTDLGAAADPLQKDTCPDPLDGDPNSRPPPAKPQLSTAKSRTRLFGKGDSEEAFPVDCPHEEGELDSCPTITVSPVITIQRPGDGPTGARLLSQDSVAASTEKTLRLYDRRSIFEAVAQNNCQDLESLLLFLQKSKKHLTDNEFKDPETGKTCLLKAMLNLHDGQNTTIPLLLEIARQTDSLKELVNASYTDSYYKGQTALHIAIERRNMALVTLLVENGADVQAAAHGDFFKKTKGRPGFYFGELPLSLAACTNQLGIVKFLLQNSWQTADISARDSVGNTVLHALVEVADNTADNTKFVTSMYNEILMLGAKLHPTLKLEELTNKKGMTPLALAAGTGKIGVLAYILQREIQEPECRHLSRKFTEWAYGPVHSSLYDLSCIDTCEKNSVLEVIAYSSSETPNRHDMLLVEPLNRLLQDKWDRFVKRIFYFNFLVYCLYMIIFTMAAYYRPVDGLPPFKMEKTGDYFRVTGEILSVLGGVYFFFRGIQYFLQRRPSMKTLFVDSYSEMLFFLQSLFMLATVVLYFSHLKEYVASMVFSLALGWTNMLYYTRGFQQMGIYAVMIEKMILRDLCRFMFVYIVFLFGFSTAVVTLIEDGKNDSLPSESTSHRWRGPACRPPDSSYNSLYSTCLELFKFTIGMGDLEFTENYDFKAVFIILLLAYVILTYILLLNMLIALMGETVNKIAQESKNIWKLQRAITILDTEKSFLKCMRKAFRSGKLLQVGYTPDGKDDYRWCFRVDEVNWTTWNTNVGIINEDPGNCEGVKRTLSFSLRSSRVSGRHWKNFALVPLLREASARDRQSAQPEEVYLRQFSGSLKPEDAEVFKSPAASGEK
Chain of Transient receptor potential cation channel subfamily V member 4 (Q9HBA0 whole entry): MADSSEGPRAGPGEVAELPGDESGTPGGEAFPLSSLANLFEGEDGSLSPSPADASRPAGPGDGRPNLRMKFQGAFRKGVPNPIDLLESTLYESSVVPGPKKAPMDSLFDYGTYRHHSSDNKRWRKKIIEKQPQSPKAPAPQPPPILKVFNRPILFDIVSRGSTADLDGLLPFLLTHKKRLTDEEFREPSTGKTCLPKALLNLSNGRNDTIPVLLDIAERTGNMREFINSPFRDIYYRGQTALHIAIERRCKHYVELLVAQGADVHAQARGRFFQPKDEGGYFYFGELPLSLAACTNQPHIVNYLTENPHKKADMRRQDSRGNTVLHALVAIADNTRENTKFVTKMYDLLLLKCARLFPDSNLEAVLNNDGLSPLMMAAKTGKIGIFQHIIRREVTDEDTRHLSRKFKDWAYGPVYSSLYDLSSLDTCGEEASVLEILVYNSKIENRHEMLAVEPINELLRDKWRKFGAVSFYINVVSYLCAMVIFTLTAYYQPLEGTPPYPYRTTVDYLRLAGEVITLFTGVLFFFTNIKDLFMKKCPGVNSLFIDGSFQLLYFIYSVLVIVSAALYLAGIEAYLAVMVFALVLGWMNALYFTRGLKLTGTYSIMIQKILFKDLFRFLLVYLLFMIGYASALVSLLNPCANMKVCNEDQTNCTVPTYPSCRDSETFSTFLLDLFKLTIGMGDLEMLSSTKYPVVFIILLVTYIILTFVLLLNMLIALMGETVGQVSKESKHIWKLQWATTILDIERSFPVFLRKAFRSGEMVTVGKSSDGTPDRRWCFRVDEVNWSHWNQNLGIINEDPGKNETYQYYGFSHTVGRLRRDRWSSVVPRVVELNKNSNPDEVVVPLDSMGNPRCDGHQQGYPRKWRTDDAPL
Chain of Transient receptor potential cation channel subfamily M member 8 (Homo sapiens, UniProt Q7Z2W7) (Q7Z2W7 whole entry): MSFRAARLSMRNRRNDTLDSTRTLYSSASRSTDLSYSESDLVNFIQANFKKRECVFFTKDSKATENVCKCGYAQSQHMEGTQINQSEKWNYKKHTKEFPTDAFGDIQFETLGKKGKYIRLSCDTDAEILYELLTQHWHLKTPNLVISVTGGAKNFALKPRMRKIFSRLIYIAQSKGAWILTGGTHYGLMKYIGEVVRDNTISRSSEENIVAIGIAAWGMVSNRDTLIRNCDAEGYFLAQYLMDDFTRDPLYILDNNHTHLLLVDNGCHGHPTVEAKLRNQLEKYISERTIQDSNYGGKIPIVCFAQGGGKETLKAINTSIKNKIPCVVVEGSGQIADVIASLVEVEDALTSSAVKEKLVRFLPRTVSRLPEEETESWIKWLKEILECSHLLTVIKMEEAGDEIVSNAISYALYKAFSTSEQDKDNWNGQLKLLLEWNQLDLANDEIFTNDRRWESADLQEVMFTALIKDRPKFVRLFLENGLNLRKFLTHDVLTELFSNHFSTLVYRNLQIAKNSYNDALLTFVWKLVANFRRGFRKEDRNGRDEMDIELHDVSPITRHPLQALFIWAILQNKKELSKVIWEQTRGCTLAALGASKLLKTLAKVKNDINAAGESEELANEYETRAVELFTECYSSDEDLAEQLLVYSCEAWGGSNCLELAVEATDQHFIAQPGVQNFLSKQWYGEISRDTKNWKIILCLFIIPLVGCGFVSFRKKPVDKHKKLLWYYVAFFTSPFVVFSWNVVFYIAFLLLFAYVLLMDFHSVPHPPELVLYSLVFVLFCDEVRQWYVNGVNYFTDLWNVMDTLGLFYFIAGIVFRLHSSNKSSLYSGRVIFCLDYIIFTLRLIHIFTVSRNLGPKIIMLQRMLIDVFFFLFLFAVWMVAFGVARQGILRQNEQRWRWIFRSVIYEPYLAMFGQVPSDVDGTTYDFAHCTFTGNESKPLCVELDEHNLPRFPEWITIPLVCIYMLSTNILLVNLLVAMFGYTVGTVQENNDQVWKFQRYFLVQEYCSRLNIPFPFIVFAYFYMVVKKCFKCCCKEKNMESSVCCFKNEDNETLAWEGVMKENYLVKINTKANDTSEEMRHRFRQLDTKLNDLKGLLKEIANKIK

pEC50 [1]: 4.33
Compound: NC(=O)[C@@H](c1ccccc1)N(C(=O)c1cccnc1)[C@@H]1CCc2c(F)cc(F)cc21

inhibition at 10 min, 10 µM (CYP3A4): 18%
Compound: NC(=O)[C@@H](c1ccccc1)N(C(=O)c1cccnc1N)[C@@H]1CCc2c(F)cc(Cl)cc21

inhibition at 10 min, 10 µM (CYP3A4): 22%
Compound: COc1ncccc1C(=O)N([C@@H]1CCc2c(F)cc(Cl)cc21)[C@@H](C(N)=O)c1ccccc1

inhibition at 10 min, 10 µM (CYP3A4): 65% | pEC50 [1]: 3.88
Compound: NC(=O)[C@@H](c1ccccc1)N(C(=O)c1cccnc1)[C@@H]1CCc2c(F)cc(Cl)cc21
Activity [2]: Non-Toxic

clearance [12]: 25 mL/min/kg | Tmax [13]: 40 min | pIC50 [14]: < 4.52 | pIC50 [15]: < 4.52 | pIC50 [16]: 7.10 | inhibition at 10 min, 10 µM (CYP3A4): 17% | Vd [17]: 1.89 L/kg | Cmax [18]: 466 ng/mL | half-life [19]: 64 min | AUC(0-inf) [20]: 1110 ng·h/mL | AUC(0-inf) [21]: 674 ng·h/mL | pIC50 [22]: < 4.52 | bioavailability [23]: 55%
Compound: Cc1ncccc1C(=O)N([C@@H]1CCc2c(F)cc(Cl)cc21)[C@@H](C(N)=O)c1ccccc1
Activity [2]: Non-Toxic

More lines, now with the values behind:

Compound: C[C@H](c1cc(F)cc(F)c1)N(C(=O)c1ccccc1O)[C@@H](C(N)=O)c1ccccc1
pEC50 [1]: 4.92

Compound: NC(=O)[C@@H](c1ccccc1)N(C(=O)c1ccccc1)[C@@H]1CCc2ncccc21
pIC50 [3]: 4.71

Compound: C[C@H](c1cc(F)cc(F)c1)N(C(=O)c1ccccc1)[C@@H](C(N)=O)c1ccccc1
inhibition in vivo at 10 mg/kg [4]: 100% | inhibition in vivo at 10 mg/kg [5]: 97% | Kp at 4 h [6]: 1.66 | inhibition at 10 min, 10 µM (CYP3A4): 27% | inhibition (Rattus norvegicus [7]): Active | Activity (Rattus norvegicus [8]): 5.81 mL | pEC50 [1]: 4.99 | Activity (Rattus norvegicus [9]): 0.75 mL | concentration at 4 h [10]: 171 µM | concentration at 4 h [11]: 103 µM
